Bioassay records: PubChem BioAssay, several laboratories
PAD4 FP inh: human PAD4 inhibitors, primary screen, biochemical, fluorescence polarization, 1536-well format; Protein-arginine deiminase type-4 (Homo sapiens), Q9UM07; recombinant PAD4, RCA probe fluorescence polarization; inhibition, % at 6.36 µM; 0.41% of 330,000 active;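 active = percent inhibition above a cutoff equal to the mean of all tested compounds plus 3 SD, cut at about 15% in these data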;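 note: 0% = PAD4 with RCA probe and DMSO and 100% = probe without PAD4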
GSTO1 counter: inhibitors of recombinant GSTO1, primary screen, counter-screen for RBBP9 inhibitor project, biochemical, fluorescence polarization; Glutathione S-transferase omega-1 (Homo sapiens), P78417; 1.1% of 300,000 active; activity-based probe fluorescence polarization; AID 1974, 2009; inhibition, % at 5.96 µM;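 active = inhibition above the campaign mean inhibition plus 3 SD, cut at about 35% in these data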;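 note: 0% = GSTO1-1 with DMSO and 100% = wells lacking GSTO1-1 enzyme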
Target sequence (P78417 whole entry, looked up): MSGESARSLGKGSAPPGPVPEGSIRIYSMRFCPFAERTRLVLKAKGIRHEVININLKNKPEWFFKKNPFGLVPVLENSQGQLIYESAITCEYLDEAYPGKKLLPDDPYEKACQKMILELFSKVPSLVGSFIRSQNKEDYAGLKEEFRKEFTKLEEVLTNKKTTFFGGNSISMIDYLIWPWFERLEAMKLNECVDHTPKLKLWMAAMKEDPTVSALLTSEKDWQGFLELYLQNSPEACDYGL
TDP2 absorb: human TDP2 enzyme inhibitors, primary screen, biochemical, epi absorbance, recombinant enzyme | Tyrosyl-DNA phosphodiesterase 2 (Homo sapiens), O95551 | AID 720702, 2013 | T5PNP hydrolysis, p-nitrophenol absorbance 415 nm | inhibition, % at 12.8 µM | 0.34% of 370,000 active;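 active = inhibition above the mean of all tested compounds plus 3 SD, set per campaign, cut at about 25% in these data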;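 note: 0% = DMSO with enzyme and 100% = buffer with substrate but no TDP2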
Target sequence (O95551 whole entry, looked up): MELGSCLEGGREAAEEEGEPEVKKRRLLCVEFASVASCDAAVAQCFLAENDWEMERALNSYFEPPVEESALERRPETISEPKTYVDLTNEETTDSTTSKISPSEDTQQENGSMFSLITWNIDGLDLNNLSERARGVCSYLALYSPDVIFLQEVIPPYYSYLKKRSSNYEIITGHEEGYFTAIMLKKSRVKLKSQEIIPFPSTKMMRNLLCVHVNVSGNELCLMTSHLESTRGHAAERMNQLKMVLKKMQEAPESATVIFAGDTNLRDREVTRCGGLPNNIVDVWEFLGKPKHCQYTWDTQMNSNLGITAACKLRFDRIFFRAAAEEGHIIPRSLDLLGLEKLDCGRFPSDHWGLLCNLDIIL
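Test system: human TDP2 enzyme; Input: 120 nM TDP2 per well; Buffer or medium: Mg2+-containing Tris-HCl buffer, pH 7.5; Reagent: 5 mM T5PNP; Dosing: 12.8 µM single point, 1% DMSO; Incubation: reaction 2 h, 37 °C; Detection: p-Nitrophenol epi absorbance; Read-out: % inhibition relative to enzyme-containing and enzyme-free wells; Replicates: single well per compound.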
Apaf1 inhib: inhibitors of human Apaf-1 apoptosome, primary screen, biochemical, DEVD-Rh110 fluorescence, uHTS; Apoptotic protease-activating factor 1 (Homo sapiens), O14727; reconstituted apoptosome caspase-3 activity; inhibition, % at 20 µM; 0.71% of 330,000 active; AID 489030, 2010; active = inhibition of at least 40% at 20 µM;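 note: plate controls were DMSO wells for no effect and DEVD-CHO caspase inhibitor wells for full effect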
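Material: biochemical Apaf-1 apoptosome reconstitution. Medium: Hepes buffer, pH 7.5. Also added: cytochrome c activation, bis-DEVD rhodamine 110 substrate. Timing: 30 min compound preincubation, 50 min activation, room temperature. Measured by: rhodamine 110 fluorescence at Ex 480/Em 540 nm.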
Fh CTSL1 inh: Fasciola hepatica cathepsin L1 inhibitors, primary screen, counter-screen for PFM18AAP inhibitor project, biochemical, QFRET, fluorogenic peptide substrate; AID 1906, 2009; recombinant F. hepatica cathepsin L1, Z-Leu-Arg-MCA fluorescence; inhibition, % at 5.96 µM; 0.49% of 300,000 active;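 active = inhibition above the mean of all tested compounds plus 3 SD, set per screening campaign, cut at about 17% in these data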;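 note: 0% = plate median of test compound wells and 100% = 1 µM Z-Phe-Ala-diazomethylketone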
Numbers without * were called inactive; . = no result given. Rows were chosen to be rich in hits. Some 1.8% of all compounds tested hit in one or more screens of this group.

SMILES	PAD4 FP inh	GSTO1 counter	TDP2 absorb	Apaf1 inhib	Fh CTSL1 inh
COc1ccc(N2C(=O)C(Cl)=C(Nc3ccccc3O)C2=O)cc1	-7	20	13	9	50*
CC1(C)CC(=O)C2=C(C1)c1c(ccc3ccccc13)NC2c1ccc(Br)o1 (stereo not given)	-1	-2	3	28	57*
O=C(O)CCSc1ccccn1	-6	7	0	-1	2
Cc1ccc(CCNC(=O)c2cc(S(=O)(=O)N3CCOCC3)cn2C)cc1	3	-1	-10	7	67*
COc1ccc(NC(=O)CN2C(=O)C3CC=CCC3C2=O)cc1Cl (stereo not given)	.	.	5	.	.
S=C(Nc1cc(Cl)cc(Cl)c1)NC(c1ccccc1)c1ccccc1	.	.	-9	.	.
COCCNC(=O)C1CC2Cn3c(nc4cc5ccccc5cc43)C2N1C (stereo not given)	-3	1	15	-2	2
O=C(O)CN1C(=O)/C(=C\c2ccccc2OCc2ccccc2)SC1=S	.	.	2	.	.
Cc1ccc(C(=O)N/N=C/c2cc(Br)ccc2O)cn1	-6	3	-6	-6	19*
CCOC(=O)N1CCN(C(=O)Nc2cccc3ccccc23)CC1	-1	0	-3	-2	17*
CC(=O)N(CN1C(=O)c2ccccc2C1=O)c1cccc(C)c1	-5	0	3	0	-1
O=C(CSc1nc2ccccc2c(=O)n1-c1ccccc1)N1CCCc2ccccc21	1	2	-14	10	36*
C[C@H]1[C@@H](NCC2CCCCC2)CC[C@@]23CCCN2C(=O)CCC[C@@H]13	.	.	4	.	.
CCn1c(COc2cccc(C)c2)nnc1SCC(=O)CC(=O)Nc1ccccc1OC	1	-4	3	21	17*
O=C(Nc1ccccc1SC(=O)c1ccccc1)c1ccccc1	.	.	-3	.	.
CC(=O)OC1c2ccccc2C(=O)N1Cc1ccccc1 (stereo not given)	-4	4	-6	5	20*
Cc1cc(Nc2ccc(O)cc2)ccc1N	35*	.	.	22	.
COC(=O)[C@]12C[C@H](CC(=O)NCc3cccc(C(F)(F)F)c3)C(=O)N(CCC3=CCCCC3)C1=C[C@H](COCc1ccccc1)O[C@@H]2C	.	.	-3	.	.
CCOc1ccccc1NC(=O)c1ccc2c(c1)C(=O)N(CC1CCCO1)C2=O (stereo not given)	-5	4	-3	12	18*
O=C(NCc1ccccc1)C1(CC2CC(c3ccccc3)=NO2)CCNCC1 (stereo not given)	-4	.	-2	47*	.
CCc1cccc(NS(=O)(=O)c2ccc3c(c2)NC(=O)CO3)c1	-2	37*	-7	15	4
COc1ccc(NC(=O)CCCCCN2C(=O)c3cccc([N+](=O)[O-])c3C2=O)c(OC)c1	-2	0	-3	41*	-1
COc1cc(/C=C(\C#N)C(=O)c2ccc(O)c(O)c2)cc(I)c1O	-32	45*	12	2	3
Clc1ccc(-n2c(Cc3cccs3)nnc2SC/C=C/c2ccccc2)cc1	.	.	0	.	.
Cc1ccc(NC(=O)CC2S/C(=N/c3nccs3)N(C)C2=O)cc1C (stereo not given)	-1	-3	-4	8	41*
SMILES	PAD4 FP inh	GSTO1 counter	TDP2 absorb	Apaf1 inhib	Fh CTSL1 inh
Cc1ccc(NC(=O)c2sc(C)nc2C)c(C)c1	-3	6	8	-2	18*
COc1ccc2oc(=N)c(C(=O)Nc3ccccc3Cl)cc2c1	-6	6	1	19	20*
C=CCN1[C@@H](CC(C)C)COc2cccc(F)c2S1(=O)=O	.	.	-4	.	.
CCN(CC)CCCN1C(=O)C2=C(C1=O)C1N(C)c3ccccc3[C@@]13C[C@@H](CO)N(C(=O)CCC(=O)OC)C3=N2 (stereo not given in full)	.	.	12	.	.
COC(=O)C1=C(C)N(C)C(=NCc2cccc(C(F)(F)F)c2)NC1c1cccc(Cl)c1 (stereo not given)	.	.	4	.	.
O=C(CSc1nnc(-c2cccc(Cl)c2)n1Cc1ccco1)c1ccc(F)cc1	.	.	-6	.	.
CC(=O)Nc1ccc(C(=O)OCC(=O)c2cccc([N+](=O)[O-])c2)cc1	-1	-2	5	-3	5
O=[N+]([O-])c1ccc(COc2ccccc2CO)cc1	.	.	6	.	.
COc1ccccc1OC(C)C(=O)Nc1nc(-c2ccc(S(=O)(=O)N3CCOCC3)cc2)cs1 (stereo not given)	-1	-11	-8	22	-6
COc1ccc(C(F)(F)F)cc1NC(=O)C(OC(=O)CNC(=O)c1ccccc1)c1ccccc1 (stereo not given)	.	.	4	.	.
CCOC(=O)c1ccc2c(c1)n(CC)c(/C=C/N(C)c1ccccc1)[n+]2CC	6	1	-6	-11	4
CC(Oc1ccc2c(-c3ccccc3)cc(=O)oc2c1)C(=O)N1CCC[C@@H]1C(N)=O (stereo not given in full)	3	-2	9	-6	42*
Cc1cccc(Cn2nnc3c2C(=O)c2ccccc2C3=O)c1	-5	24	-7	34	19*
O=C(/C=C/c1ccc(-c2ccccc2)cc1)NC1=NCCS1	.	.	9	.	.
COc1ccc(OCC(=O)N/N=C2\CCCCc3ccccc32)cc1	4	2	-8	10	1
C#CCOCCOCCOCCNc1nc(N2CCOCC2)nc(N2CCN(C(=O)[C@H](Cc3cc4ccccc4[nH]3)n3cc([C@@H](N)CC(C)C)nn3)CC2)n1	-6	-5	.	15	3
O=C1CSC(=S)N1/N=C/c1ccc(O)c(O)c1O	0	67*	.	26	6
Cc1ccc(C(=O)Sc2cccccc2=O)cc1	1	37*	8	9	-4
O=C(CNC(=O)c1ccccc1)OC(C(=O)Nc1cc(C(F)(F)F)ccc1Cl)c1ccccc1 (stereo not given)	1	0	-4	13	28*
O=C(Nc1ccccc1NC(=O)c1csnn1)c1csnn1	2	3	-13	-1	28*
CC(C)Oc1ccc(S(=O)(=O)N2CCOCC2)cc1NC(=O)CC1CCCC1	-1	.	4	0	.
O=C1CCC[C@H]2C[C@H](NCc3cccc(Cl)c3)CC[C@]23CCCN13	.	.	5	.	.
O=C1NC(=O)/C(=C\c2ccc(O)cc2O)S1	1	63*	4	0	-1
Cc1cc(C)nc(Nc2ccc(N3CCCC3)cc2)n1	5	24	-5	9	17*
COc1ccc(S(=O)(=O)Nc2ccc3c(c2)OCO3)cc1	-1	11	9	0	0
C=CCOC(=O)c1cn(CC)c2nc(C)ccc2c1=O	-2	-6	9	-5	5
